Molecules are shown by their SMILES.

The test system of data set [1] is L1210. Briefly: In vivo antitumor activity against intraperitoneal murine wild type L1210 Leukemia cells at 170 umol/kg. In kind it is functional, Mus musculus.
Data set [2] concerns L1210. Briefly: In vivo antitumor activity against intraperitoneal murine wild type L1210 Leukemia cells at 340 umol/kg. The data set is classed as functional, Mus musculus.
For data set [3], the system named is L1210. Briefly: In vitro antitumor activity against cyclophosphamide-resistant L1210/CP cells. The data set is classed as functional, Mus musculus. The method, boiled down:
(§1)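 Clonogenic survival assay in wild-type or cyclophosphamide-resistant L1210 and P388 cells with 1-h drug exposure. LC99 is the concentration that lowers colony formation to 1% of control. It comes from linear regression of log surviving fraction vs concentration over the linear portion, using at least three determinations. Standard errors are within ±10%.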

Data set [4] has as its system L1210. Put plainly: In vitro antitumor activity against wild-type L1210/0 cells. In kind it is functional, Mus musculus. A digest of the protocol:
as §1

Data set [5] deals with L1210. Put plainly: Ratio of resistance factor LC99 […] to that of LC99 […]. The data set is classed as functional, Mus musculus. The method, boiled down: (§2)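 Resistance factor is LC99 in the cyclophosphamide-resistant line divided by LC99 in the wild-type line. Each LC99 is from a clonogenic assay with 1-h drug exposure: the concentration that reduces colonies to 1% of control, by linear regression of log survival vs concentration from at least three determinations.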

Data set [6] relates to P388. Briefly: In vitro antitumor activity against cyclophosphamide-resistant P388/CP cells. The data set is classed as functional, Mus musculus. The method, boiled down:
as §1

The test system of data set [7] is P388. Put plainly: In vitro antitumor activity against wild-type P388/0 cells. The data set is classed as functional, Mus musculus. The method, boiled down: as §1
Data set [8] concerns P388. Put plainly: Ratio of resistance factor LC99 […] to that of LC99 […]. The data set is classed as functional, Mus musculus. A digest of the protocol:
as §2

Data set [9] has as its system L1210. Put plainly: In vivo antitumor activity against intraperitoneal murine wild type L1210 Leukemia cells at 510 umol/kg. The data set is classed as functional, Mus musculus.
The nature of data set [10]: Hydrolysis rate constant at pH 7.4 and 50 mM HEPES buffer. The data set is classed as ADME. A digest of the protocol: (§3)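 Spectrophotometric hydrolysis assay of model perhydrooxazines at 37 °C. Buffer strength was varied by mixing a stock of 0.25 M HEPES, phenol red (10 mg/100 mL) and KCl (μ = 0.20) with a matching stock that lacked HEPES. Substrate was added in DMSO (1:4 v/v) at a perhydrooxazine:buffer molar ratio of 0.1, with DMSO in the reference cell. The phenol red absorbance rise at 560 nm was read over 1 h. k came from the slope of ln(A∞ − At) vs time.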

Data set [11] is described as follows: Hydrolysis rate constant at pH 7.8 and 25 mM HEPES buffer. In kind it is ADME. The method, boiled down: as §3
Data set [12] in a line: Hydrolysis rate constant at pH 6.8 and 25 mM HEPES buffer. The data set is classed as ADME. The method, boiled down: as §3
Data set [13] can be described thus: Hydrolysis rate constant at pH 7 and 25 mM HEPES buffer. The data set is classed as ADME. The method, boiled down: as §3
The nature of data set [14]: Hydrolysis rate constant at pH 7.4 and 12.5 mM HEPES buffer. The data set is classed as ADME. A digest of the protocol: as §3
Data set [15] in a line: Hydrolysis rate constant at pH 7.4 and 25 mM HEPES buffer. In kind it is ADME. A digest of the protocol:
as §3

On to `CC1CC(C)(C)NC(CC(OP(N)(=O)N(CCCl)CCCl)c2ccccc2)O1` (stereo unspecified), for which the T/C in the data set on L1210 [1] and with L1210 [2] was 125% throughout. The LC99 in the data set on L1210 [3] was 14 µM; with L1210 [4] it was 13 µM; with P388 [6] it was 10 µM; in the data set with P388 [7], 7 µM. Besides, the RF with L1210 [5] is 1.1; in the data set with P388 [8], 1.4.

In the case of `CC1CC(C)(C)NC(CCOP(=O)(N(CCCl)CCCl)N(CCCl)CCCl)O1` (stereo unspecified), the LC99 is 19 µM in the data set on L1210 [3], 7 µM in the data set with L1210 [4], 10 µM in the data set on P388 [6] and 5 µM in the data set on P388 [7]. Also, the RF in the data set on L1210 [5] turned out to be 2.7; in the data set with P388 [8], 2.

On to `CC1CC(C)(C)NC(CCOP(N)(=O)N(CCCl)CCCl)O1` (stereo unspecified), for which the T/C (as a rule, the ratio of treated to control) was determined as 167% in the data set with L1210 [9], 144% in the data set with L1210 [1] and 144% in the data set on L1210 [2]. The LC99 with L1210 [3] stood at 145 µM; with L1210 [4] it was 21 µM; in the data set with P388 [6], 92 µM; with P388 [7] it was 19 µM. Besides, the RF in the data set on L1210 [5] was 6.9; in the data set on P388 [8], 4.8.

`C[C@@H]1CC(C)(C)N[C@H](CCc2ccccc2)O1`: the khydr came to 0.0095 min⁻¹ in data set [10]; 0.0082 min⁻¹ in [11]; 0.0042 min⁻¹ in data set [12]; 0.0065 min⁻¹ in data set [13]; 0.0086 min⁻¹ in data set [14]; 0.0094 min⁻¹ in data set [15].

Consider `CC1CC(C)(C)NC(CCOP(=O)(N(CCCl)CCCl)N2CCOCC2)O1` (stereo unspecified), for which the T/C in the data set with L1210 [9] and in the data set on L1210 [2] was 113% in each case. Besides, the LC99 amounted to 150 µM in the data set with L1210 [3], 84 µM in the data set on L1210 [4], 117 µM in the data set on P388 [6] and 56 µM in the data set with P388 [7]. For the same compound, the RF in the data set on L1210 [5] came to 1.8; in the data set on P388 [8] it was 2.1.

For the compound `CC1CC(C)(C)NC(CC(OP(=O)(N(CCCl)CCCl)N(CCCl)CCCl)c2ccccc2)O1` (stereo unspecified), the T/C is reported as 170% with L1210 [9], 125% in the data set on L1210 [1] and 150% in the data set on L1210 [2]. Also, the LC99 in the data set with L1210 [3] worked out at 3 µM; in the data set with L1210 [4] it was 2 µM; in the data set with P388 [6], 2 µM; in the data set with P388 [7], 2 µM. Further, the results for the RF in the data set on L1210 [5] and with P388 [8] were 1.5 and 1, respectively.

As for `CC[C@H]1NC(C)(C)C[C@@H](C)O1`, the khydr in data set [10] is 0.0086 min⁻¹; in data set [14], 0.0088 min⁻¹; in [15], 0.0085 min⁻¹.

Consider `CCN(CC)P(N)(=O)OC(CC1NC(C)(C)CC(C)O1)c1ccccc1` (stereo unspecified), for which the LC99 in the data set on L1210 [3], in the data set on L1210 [4], in the data set on P388 [6] and in the data set on P388 [7] was >200 µM each time.

Regarding `CCN(CC)P(=O)(OCCC1NC(C)(C)CC(C)O1)N(CC)CC` (stereo unspecified), the LC99 in the data set with L1210 [3], in the data set with L1210 [4], in the data set on P388 [6] and in the data set on P388 [7] was >200 µM each time.

Turning to `CC1CC(C)(C)NC(CC(OP(=O)(N(CCCl)CCCl)N2CCOCC2)c2ccccc2)O1` (stereo unspecified), the T/C in the data set on L1210 [9] was found to be 111%; in the data set with L1210 [1] it was 100%; in the data set with L1210 [2], 100%. The LC99 stood at 38 µM in the data set on L1210 [3], 28 µM in the data set on L1210 [4], 22 µM in the data set with P388 [6] and 16 µM with P388 [7]. In addition, the RF with L1210 [5] and in the data set on P388 [8] was 1.4 in each case.

These data come from ChEMBL document CHEMBL1125771, “Synthesis, activation, and cytotoxicity of aldophosphamide analogues” (J Med Chem, 1991).
